This sample holds only a part of the variants without activity.
B1: tRNA (parent)
chain: GUUCCGUUGGCGUAAUGGUAACGCGUCUCCCUCCUAAGGAGAAGACUGCGGGUUCGAGUCCCGUACGGAACG

Variants of: B1
Experiment: yeast fitness relative to wild type (ratio to wild type); higher = fitter; tRNA-Arg(CCU), competitive growth, 37 C, YPD
Method in brief: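 For this measurement, the tRNA-Arg(CCU) gene was varied by chemical synthesis at a 3% per-site mutation rate across 69 sites, and each variant was placed at the native genomic locus in Saccharomyces cerevisiae. The pooled strains went through a 24-hour competition in YPD at 37°C in six parallel replicates, with amplicons from start and end populations read by 100-nucleotide paired-end sequencing. Darwinian fitness relative to wild type followed from the change in each genotype's frequency. Genotypes needed ≥ 100 starting reads, and estimates < 0.5 were set to 0.5.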

| Variant | yeast fitness |
| --- | --- |
| G23C C30A | 0.6 |
| G23C A70C | 0.73 |
| G23C C34U A36U | ≤ 0.5 |
| G23C C34U A36U C55A | 0.581 |
| G23C C61G G68C | 0.5 |
| G23C U32C | 0.72 |
| G23C U32A | 0.565 |
| C24A A40G C49A C61G | 0.53 |
| G23C U28A A36C | ≤ 0.5 |
| G23C U26C C46G | 0.57 |
| C24A C31G C34U G68A | ≤ 0.5 |
| G23C C55U | ≤ 0.5 |
| G23C C33U A42G A43C U64A C66A A69C A70C | ≤ 0.5 |
| G23C C27G U53C C61A G68A | ≤ 0.5 |
| C24A A36G A43G A57G | ≤ 0.5 |
| C24A C27A U28A | 0.53 |
| C24A C29U G50A A65G C66U | ≤ 0.5 |
| C24A C31U A42C U64A | ≤ 0.5 |
| C24A C30U A45G A57U C62U | 0.614 |
| G23C C30A C46A | ≤ 0.5 |
| G23C C29G A43U G50A G63A A65C | ≤ 0.5 |

| Variant | yeast fitness |
| --- | --- |
| C24A A43U G48A | ≤ 0.5 |
| C24A A43U G48C | ≤ 0.5 |
| G23C C27G U35G C62A | 0.59 |
| G23C C31G G44C U47A C66U A69C | ≤ 0.5 |
| C24A A37G A57G G63A A65G | ≤ 0.5 |
| C24A A37C G38A G58C G63C | ≤ 0.5 |
| C24A A37G A57C | ≤ 0.5 |
| C24A A57C C60U G67C | ≤ 0.5 |
| C24A C31A A65C | ≤ 0.5 |
| C24A C31G G51C C55U G58C A70U | ≤ 0.5 |
| G23C C29G A43U G50A A57G | ≤ 0.5 |
| G23C C33A A36U | 0.529 |
| C24A C31U A42C U47C | ≤ 0.5 |
| G23C U32A C49A U54G | ≤ 0.5 |
| G23C C29A G44A | 0.608 |
| G23C C29A G38A A57G | ≤ 0.5 |
| G23C A37U U47C C60G C66U | ≤ 0.5 |
| G23C C24A C30G A37C A45U G68C | ≤ 0.5 |
| G23C A45C C66G | ≤ 0.5 |
| G23C G25A C30G A65C | ≤ 0.5 |
| G23C C33G A42U G56U C62U | ≤ 0.5 |

| Variant | yeast fitness |
| --- | --- |
| C24A C27U C30U G52C | 0.596 |
| G23C C46U | 0.568 |
| G23C C29G A43U G50A G68U | ≤ 0.5 |
| G23C C27A A45G G51C G63A G68A | ≤ 0.5 |
| G23C C27U | 0.726 |
| G23C C31A C49A | 0.758 |
| C24A A36U A43C C55A G56A | ≤ 0.5 |
| C24A C33G C34U G58C | 0.551 |
| C24A C30U U64G | ≤ 0.5 |
| G23C C30G A70G | ≤ 0.5 |
| C24A C31G G38C | ≤ 0.5 |
| G23C C24A C49A U54C | 0.655 |
| C24A A42G G48C | ≤ 0.5 |
| G23C G44C C49U A57C | ≤ 0.5 |
| C24A C27G | 0.571 |
| C24A C27U | 0.702 |
| G23C A40U C55U | ≤ 0.5 |
| G23C C31G A40U G51A A57C | ≤ 0.5 |
| G23C C29G A43U G50A | 0.702 |
| G23C C24A C30G A40U U47A G51C G63A C66A A69U | 0.54 |
| G23C C27U C30U | 0.53 |

| Variant | yeast fitness |
| --- | --- |
| G23C C30U C46U | ≤ 0.5 |
| C24A C29A G44A C46G | 0.583 |
| C24A C31U A42C C66U | ≤ 0.5 |
| G23C C27G A45G G52A C66A | 0.634 |
| G23C A43G G58C U64G | 0.57 |
| C24A C31U A42C | 0.529 |
| G23C C62U | 0.743 |
| G23C C62A | 0.541 |
| G23C A57G G68A | 0.859 |
| G23A U59C G68A | ≤ 0.5 |
| C24A A43C A65G | ≤ 0.5 |
| G23C G68C | 0.697 |
| G23A U47A G58C | 0.596 |
| G23C C24U U59A | ≤ 0.5 |
| G23C C49U C62A C66A | ≤ 0.5 |
| G23C U32A C49U | ≤ 0.5 |
| C24A C33A C66A | 0.533 |
| G23C U47G C62G G68A | ≤ 0.5 |
| G23C U64A | 0.564 |
| C24A A36G A37G A69C | ≤ 0.5 |
